TAAR1 agonist = human TAAR1 agonists, primary screen, Fluo-8 calcium fluorescence, CHO RD-HGA16 cells; activation, % at 3 µM; vehicle wells 0%, saturating PEA agonist 100%; AID 624467, 2012; 360,000 compounds, 0.99% hits;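 active means activation above the mean activation of all test compounds in the run plus 3 SD, cut at about 38% in these data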
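System: CHO-derived RD-HGA16 cells with stable Gα16 and human TAAR1. Times: 17-24 h plating, Fluo-8 75 min 37 °C, 30 min RT. Measured by: calcium-sensitive Fluo-8 signal, excitation 470-495, emission 515-575 nm. Read-out basis: % activation relative to PEA EC100 response. Control set: DMSO and PEA EC100. Repeats: no replicates (n 1).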
TAAR1 antag = human TAAR1 antagonists, primary screen, Fluo-8 calcium fluorescence, CHO RD-HGA16 cells | Trace amine-associated receptor 1 (Homo sapiens), Q96RJ0 | antagonist | inhibition, % at 3 µM | 360,000 compounds, 1.5% hits | AID 624466, 2012;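 active means inhibition above a per-plate cutoff, the mean inhibition of test compounds on that plate plus 3 SD, cut at about 49% in these data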
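Material: RD-HGA16 CHO cells with stable hTAAR1 and Gα16; Dosing: single nominal final test compound concentration of 3 µM; Schedule: seeding 17-24 h prior, 75-min 37 °C, 30-min RT dye loading; Detection: kinetic Fluo-8 calcium fluorescence measurement; Measure: % inhibition from peak post-agonist over basal fluorescence ratio; Benchmarks: vehicle and agonist controls.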
GPR7 antag = GPR7 receptor antagonists, primary screen, cell-based, fluorescence, single concentration; inhibition, % at 4.4 µM; 290,000 compounds, 1.1% hits; AID 1861, 2009; Neuropeptides B/W receptor type 1 (Homo sapiens), P48145; GPR7-expressing cells, fluorescence antagonist assay; in the data active means inhibition above about 16%, passing the limit was not always enough;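 further: cells stimulated with the agonist NPW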
TRPML3 agonist = human TRPML3 channel agonists, primary screen, cell-based, HEK293 TRPML3-YFP, Fluo-8 calcium fluorescence, 3 µM; Mucolipin-3 (Homo sapiens), Q8TDD5; 100% = the carbachol control signal; activation, % at 3 µM; 220,000 compounds, 0.29% hits; AID 1448, 2008;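 active means activation above its plate's cutoff, the mean activation of the plate's test wells plus 3 SD, cut at about 12% in these data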
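system = HEK293 cells stably carrying human TRPML3-YFP | doses = one concentration, 3 µM nominal, 0.3% DMSO | timing = dye loading 1 h 37 °C then 30 min ambient, 125 s read | detection = Fluo-8 calcium dye fluorescence, ex 470-495, em 515-575 nm | benchmarks = high control carbachol 87 µM, low control DMSO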
TRPN1 ag = zebrafish TRPN1 channel agonists, primary screen, cell-based, HEK293, calcium fluorescence; transient receptor potential cation channel N1 (TRPN1/NompC), Danio rerio; HEK293 zebrafish TRPN1-YFP, Fluo-8 calcium fluorescence; 100% = response to 87 µM carbachol; activation, % at 3 µM; 220,000 compounds, 0.18% hits; AID 1424, 2008;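 active means activation above its plate's cutoff, the mean activation of test wells on that plate plus 3 SD, cut at about 19% in these data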
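Control set: carbachol 87 µM as high control, DMSO as low control; system: HEK293 stable line with zebrafish TRPN1-YFP; read-out: % activation versus carbachol response; detection: intracellular calcium fluorescence with Fluo-8; doses: single test compound dose, 3 µM nominal, 0.3% DMSO; schedule: dye 1 h 37 °C plus 30 min RT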
LANA-H2A inh = blockers of LANA interaction with H2A/H2B – biochemical, FP readout, HTS, primary screen; Protein LANA1 (Human herpesvirus 8 type P (isolate GK18)), Q9QR71; cell-free LANA-H2A/H2B peptide, fluorescence polarization; inhibition, % (concentration not given with the values); 320,000 compounds, 0.6% hits; in the data active means inhibition mostly above about 10%, no sharp cut-off; inactive means mostly below about 6.7%
GPR7 antag cf = GPR7 receptor antagonists, confirmation, cell-based, fluorescence, single concentration; GPR7-expressing cells, calcium fluorescence antagonist mode; 2,400 compounds, 52% hits; shares compounds with GPR7 antag; AID 1952, 2009; inhibition, % at 4.4 µM; in the data active means inhibition above about 24%;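 further: stimulated with the GPR7 agonist NPW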
MCHR1 antagonist = MCHR1 antagonists in cells, counter-screen for GPR7 antagonist project, cell-based, fluorescence, human; MCHR1-expressing cells, fluorescence antagonist assay; 2,400 compounds, 62% hits; inhibition, % at 4.4 µM; shares compounds with GPR7 antag; in the data active means inhibition above about 22%
Numbers stand for hits; n = inactive; x = not tested or not shown. The list is not random: actives were taken first. Their share in the collection is about 3.4%.

SMILES	TAAR1 agonist	TAAR1 antag	GPR7 antag	TRPML3 agonist	TRPN1 ag	LANA-H2A inh	GPR7 antag cf	MCHR1 antagonist
CCOC(=O)C1(Cc2ccc(OC)cc2)CCN(C(=O)c2cc(C)on2)CC1	n	n	25	x	x	n	n	n
Cc1ccccc1OCCNc1cc(N2CC(C)NC(C)C2)ccc1[N+](=O)[O-] (stereo not given)	49	n	39	n	n	n	53	67
NC(=O)CSc1n[nH]c(=O)n1CCc1ccccc1	n	n	n	x	x	n	x	x
Cc1ccc2nc(-c3ccc(NC(=S)NC(=O)C(C)C)cc3)sc2c1	n	n	n	n	n	n	x	x
O=C(Nc1ccncc1)Nc1cccc(C(F)(F)F)c1	n	n	n	x	x	n	x	x
CCOc1ccccc1CNC(=O)c1cc2oc3ccccc3c2n1C	n	n	n	n	n	n	x	x
Cn1c(=O)c(=O)n(C)c2cc(S(=O)(=O)N3CC(=O)N(CCc4ccccc4)C(=O)C3)ccc21	n	n	23	n	n	n	n	n
Cc1ccc(N(C(=O)c2csnn2)C(C(=O)NC2CCCC2)c2ccncc2)c(C)c1 (stereo not given)	n	n	41	x	x	n	n	n
CCOC(=O)C1(Cc2cccc(OC)c2)CCCN(S(=O)(=O)CC)C1 (stereo not given)	n	n	27	x	x	n	n	n
COc1ccc(NC(=O)c2ccc(Cn3cc(Cl)cn3)cc2)cc1	n	n	n	n	n	n	x	x
NC(=O)c1c(N)sc2c1CCCC2	n	n	23	n	n	n	n	n
O=c1nccc(N/N=C/c2ccccc2)[nH]1	n	n	n	x	x	n	x	x
CC(Sc1ccc(S(=O)(=O)N2CCN(C)CC2)cn1)C(=O)Nc1cccc(Cl)c1Cl (stereo not given)	n	n	x	x	x	x	x	x
COC(=O)[C@]12C[C@H](CC(=O)NCc3ccc(C)o3)C(=O)N(Cc3ccc4c(c3)OCO4)C1=C[C@H](C(C)(C)C)O[C@@H]2C	n	n	x	x	x	x	x	x
CN(Cc1ccccc1)S(=O)(=O)c1nnc(NC(=O)c2ccc(F)cc2)s1	n	n	n	x	x	n	x	x
CCOC(=O)C1=C(C(=O)OCC)C2N(Cc3ccc(C#N)cc3)c3ccccc3[C@@]23C[C@@H](C(=O)OC)N(S(=O)(=O)c2ccc(C#N)cc2)C3=N1 (stereo not given in full)	n	n	x	x	x	x	x	x
N/C(=N\OC(=O)COc1ccccc1)c1ccc(Cl)cc1	n	n	24	n	n	n	n	n
Cc1ccc(OCC(=O)Nc2ccc3c(c2)nc(CCN2CCCCC2)n3C)cc1	n	n	22	x	x	n	n	n
Cc1cc([N+](=O)[O-])nn1CC(=O)Nc1c(C)n(C)n(-c2ccccc2)c1=O	n	n	31	n	n	n	n	n
C[C@@H]1CNC(=O)c2c(C(=O)N3CCN(c4ccccc4)CC3)ncn21	n	n	x	x	x	x	x	x
N=c1n(Cc2ccccc2)c2ccccc2n1CC(O)COc1ccc(Cl)cc1Cl (stereo not given)	46.8	n	28.0	n	n	x	76.7	97.8
Nc1ccn([C@@H]2O[C@H](C(=O)N[C@H](Cc3ccccc3)C(=O)N[C@H]3CCCCNC3=O)[C@@H](O)[C@H]2O)c(=O)n1	n	n	x	x	x	x	x	x
CC(C)C[C@H]1COc2cc(Br)ccc2S(=O)(=O)N1Cc1ccc(F)cc1F	n	n	x	x	x	x	x	x
CC(=O)C1=C(C)N(Cc2ccc(F)cc2)C(=S)NC1c1ccc(Cl)cc1 (stereo not given)	n	n	x	x	x	x	x	x
COC(=O)c1cc2c(c3c4ccccc4n(S(C)(=O)=O)c13)C(=O)N(Cc1ccccc1)C2	n	n	x	x	x	x	x	x
SMILES	TAAR1 agonist	TAAR1 antag	GPR7 antag	TRPML3 agonist	TRPN1 ag	LANA-H2A inh	GPR7 antag cf	MCHR1 antagonist
CN(C)CCNc1nc2sc3c(c2c(=O)n1Cc1ccccc1)CCCCC3	n	n	40.2	x	x	x	35.4	58.0
O=C(N=Nc1c(O)n(Cc2ccccc2)c2ccccc12)c1cc2ccccc2cc1O	n	n	n	n	n	n	x	x
COc1ccccc1CNC(=O)C(=O)NCC1OCCN1S(=O)(=O)c1ccc(Br)cc1 (stereo not given)	n	n	n	x	x	n	x	x
OC(CNC1Cc2ccccc2C1)COc1ccc(Cl)cc1 (stereo not given)	n	n	n	n	n	n	x	x
COC(=O)C1=C(C)N(c2ccccc2)C(=S)NC1c1ccccc1C(F)(F)F (stereo not given)	n	n	n	n	n	n	x	x
O=S(=O)(NC1CC1)c1ccc(S(=O)(=O)N2CCc3ccccc32)cc1	n	n	22	n	n	n	n	29
CCCCN1C[C@H](c2ccccc2)[C@@H](CC(=O)NC)C1=O	n	n	x	x	x	x	x	x
